How the values were obtained:
[1] = Cytotoxicity against HEK293T cells at 10 uM after 48 hrs by cell proliferation assay; assay type: toxicity, cell-based; details: human, hek-293t
Outline: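 HEK 293T cells seeded at 1×10^4 cells/well, treated next day with serially diluted compounds and cultured 48 h; viability read with a cell proliferation assay kit per manufacturer's instructions. Footnote reports testing at a final concentration of 10 μM.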

[2] = system: Human immunodeficiency virus 1; experiment: Antiviral activity against wild-type HIV-1 NL4-3 harboring vesicular stomatitis virus glycoprotein infected in HEK293T cells pretreated with cells for 15 mins followed by viral infection measured after 48 hrs by luciferase reporter gene assay; assay type: functional, cell-based; details: Human immunodeficiency virus 1, NL4-3, HEK-293T
Outline: (§1)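 VSV-G-pseudotyped HIV-1 (wild-type or RT mutant) produced by co-transfection of HEK293T cells (calcium phosphate), supernatant harvested 48 h, 0.22 µm filtered, normalised by p24 ELISA to 0.2 ng p24/mL.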

[3] = system: Human immunodeficiency virus 1; experiment: Ratio of IC50 for HIV-1 NL4-3 harboring RT-K103N mutant infected in HEK293T cells co-expressing vesicular stomatitis virus glycoprotein to IC50 for wild-type HIV-1 NL4-3 infected in HEK293T cells co-expressing vesicular stomatitis virus glycoprotein; assay type: functional, HEK-293T
[4] = system: Human immunodeficiency virus 1; experiment: Ratio of IC50 for HIV-1 NL4-3 harboring RT-K103N/V108I double mutant infected in HEK293T cells co-expressing vesicular stomatitis virus glycoprotein to IC50 for wild-type HIV-1 NL4-3 infected in HEK293T cells co-expressing vesicular stomatitis virus glycoprotein; assay type: functional, HEK-293T
Outline: (§2)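 Fold change: mean IC50 against each RT-mutant VSV-G-pseudotyped virus divided by IC50 against wild-type pseudovirus. Both values come from the same HEK293T assay: 0.2 ng p24/mL inoculum, compound added 15 min before infection, luciferase read-out at 48 h.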

[5] = system: Human immunodeficiency virus 1; experiment: Antiviral activity against HIV-1 NL4-3 harboring RT-K103N mutant infected in HEK293T cells coexpressing vesicular stomatitis virus glycoprotein pretreated with cells for 15 mins followed by viral infection measured after 48 hrs by luciferase reporter gene assay; assay type: functional, cell-based; details: hek-293t; outline: as §1
[6] = system: Human immunodeficiency virus 1; experiment: Antiviral activity against HIV-1 NL4-3 harboring RT-Y181C mutant infected in HEK293T cells coexpressing vesicular stomatitis virus glycoprotein pretreated with cells for 15 mins followed by viral infection measured after 48 hrs by luciferase reporter gene assay; assay type: functional, cell-based; details: hek-293t; outline: as §1
[7] = system: Human immunodeficiency virus 1; experiment: Ratio of IC50 for HIV-1 NL4-3 harboring RT-Y181C mutant infected in HEK293T cells co-expressing vesicular stomatitis virus glycoprotein to IC50 for wild-type HIV-1 NL4-3 infected in HEK293T cells co-expressing vesicular stomatitis virus glycoprotein; assay type: functional, HEK-293T; outline: as §2
[8] = system: Human immunodeficiency virus 1; experiment: Antiviral activity against HIV-1 NL4-3 harboring RT-Y188L mutant infected in HEK293T cells coexpressing vesicular stomatitis virus glycoprotein pretreated with cells for 15 mins followed by viral infection measured after 48 hrs by luciferase reporter gene assay; assay type: functional, cell-based; details: hek-293t; outline: as §1
[9] = system: Human immunodeficiency virus 1; experiment: Antiviral activity against HIV-1 NL4-3 harboring RT-K103N/V108I double mutant infected in HEK293T cells coexpressing vesicular stomatitis virus glycoprotein pretreated with cells for 15 mins followed by viral infection measured after 48 hrs by luciferase reporter gene assay; assay type: functional, cell-based; details: hek-293t; outline: as §1
[10] = system: Human immunodeficiency virus 1; experiment: Ratio of IC50 for HIV-1 NL4-3 harboring RT-Y188L mutant infected in HEK293T cells co-expressing vesicular stomatitis virus glycoprotein to IC50 for wild-type HIV-1 NL4-3 infected in HEK293T cells co-expressing vesicular stomatitis virus glycoprotein; assay type: functional, HEK-293T; outline: as §2
[11] = system: Human immunodeficiency virus 1; experiment: Ratio of IC50 for HIV-1 NL4-3 harboring RT-K103N/Y181C double mutant infected in HEK293T cells co-expressing vesicular stomatitis virus glycoprotein to IC50 for wild-type HIV-1 NL4-3 infected in HEK293T cells co-expressing vesicular stomatitis virus glycoprotein; assay type: functional, HEK-293T; outline: as §2
[12] = system: Human immunodeficiency virus 1; experiment: Antiviral activity against HIV-1 NL4-3 harboring RT-K103N/G190A double mutant infected in HEK293T cells coexpressing vesicular stomatitis virus glycoprotein pretreated with cells for 15 mins followed by viral infection measured after 48 hrs by luciferase reporter gene assay; assay type: functional, cell-based; details: hek-293t; outline: as §1
[13] = system: Human immunodeficiency virus 1; experiment: Antiviral activity against HIV-1 NL4-3 harboring RT-K103N/Y181C double mutant infected in HEK293T cells coexpressing vesicular stomatitis virus glycoprotein pretreated with cells for 15 mins followed by viral infection measured after 48 hrs by luciferase reporter gene assay; assay type: functional, cell-based; details: hek-293t; outline: as §1
[14] = system: Human immunodeficiency virus 1; experiment: Ratio of IC50 for HIV-1 NL4-3 harboring RT-L100I/K103N double mutant infected in HEK293T cells co-expressing vesicular stomatitis virus glycoprotein to IC50 for wild-type HIV-1 NL4-3 infected in HEK293T cells co-expressing vesicular stomatitis virus glycoprotein; assay type: functional, HEK-293T; outline: as §2
[15] = system: Human immunodeficiency virus 1; experiment: Ratio of IC50 for HIV-1 NL4-3 harboring RT-K103N/P225H double mutant infected in HEK293T cells co-expressing vesicular stomatitis virus glycoprotein to IC50 for wild-type HIV-1 NL4-3 infected in HEK293T cells co-expressing vesicular stomatitis virus glycoprotein; assay type: functional, HEK-293T; outline: as §2
[16] = Inhibition of wild-type HIV-1 reverse transcriptase RNA-dependent DNA polymerase activity assessed as reduction in digoxigenin-11-dUTP incorporation using poly(rA)/oligo(dT) as template/primer incubated for 1 hr; parameters: species or system Human immunodeficiency virus 1
[17] = system: Human immunodeficiency virus 1; experiment: Antiviral activity against HIV-1 NL4-3 harboring RT-K103N/Y188L double mutant infected in HEK293T cells coexpressing vesicular stomatitis virus glycoprotein pretreated with cells for 15 mins followed by viral infection measured after 48 hrs by luciferase reporter gene assay; assay type: functional, cell-based; details: hek-293t; outline: as §1
[18] = system: Human immunodeficiency virus 1; experiment: Ratio of IC50 for HIV-1 NL4-3 harboring RT-K103N/Y188L double mutant infected in HEK293T cells co-expressing vesicular stomatitis virus glycoprotein to IC50 for wild-type HIV-1 NL4-3 infected in HEK293T cells co-expressing vesicular stomatitis virus glycoprotein; assay type: functional, HEK-293T; outline: as §2
[19] = system: Human immunodeficiency virus 1; experiment: Ratio of IC50 for HIV-1 NL4-3 harboring RT-K103N/G190A double mutant infected in HEK293T cells co-expressing vesicular stomatitis virus glycoprotein to IC50 for wild-type HIV-1 NL4-3 infected in HEK293T cells co-expressing vesicular stomatitis virus glycoprotein; assay type: functional, HEK-293T; outline: as §2
[20] = system: Human immunodeficiency virus 1; experiment: Antiviral activity against HIV-1 NL4-3 harboring RT-L100I/K103N double mutant infected in HEK293T cells coexpressing vesicular stomatitis virus glycoprotein pretreated with cells for 15 mins followed by viral infection measured after 48 hrs by luciferase reporter gene assay; assay type: functional, cell-based; details: hek-293t; outline: as §1
[21] = system: Human immunodeficiency virus 1; experiment: Antiviral activity against HIV-1 NL4-3 harboring RT-K103N/P225H double mutant infected in HEK293T cells coexpressing vesicular stomatitis virus glycoprotein pretreated with cells for 15 mins followed by viral infection measured after 48 hrs by luciferase reporter gene assay; assay type: functional, cell-based; details: hek-293t; outline: as §1

## COc1cccc(Cc2sc(NCc3ccc4c(c3)CCO4)nc2-c2ccccc2)c1
[1]
  Activity: Non-Toxic
[2]
  IC50: 136 nM

## Fc1cc(F)cc(Cc2sc(NCc3ccc4c(c3)CCO4)nc2-c2ccc(F)cc2F)c1
[3]
  Ratio IC50: 14
[4]
  Ratio IC50: 218
[5]
  IC50: 200 nM
[6]
  IC50: 1100 nM
[1]
  Activity: Non-Toxic
[7]
  Ratio IC50: 79
[8]
  IC50: 7000 nM
[9]
  IC50: 3900 nM
[10]
  Ratio IC50: 504
[2]
  IC50: 13.9 to 14 nM

## Cc1ccnc2c1NC(=O)c1cccnc1N2C1CC1 [NEVIRAPINE]
[11]
  Ratio IC50: >322
[3]
  Ratio IC50: 519
[4]
  Ratio IC50: 90
[12]
  IC50: > 10000 nM
[13]
  IC50: > 10000 nM
[14]
  Ratio IC50: 161
[15]
  Ratio IC50: 177
[7]
  Ratio IC50: 2152
[8]
  IC50: > 10000 nM
[16]
  IC50: 2100 nM
[17]
  IC50: > 10000 nM
[18]
  Ratio IC50: >322
[19]
  Ratio IC50: >322
[10]
  Ratio IC50: >322
[20]
  IC50: 5000 nM

## Clc1cccc(Cl)c1Cc1sc(NCc2ccc3c(c2)CCO3)nc1-c1ccccc1
[11]
  Ratio IC50: >161.8
[3]
  Ratio IC50: 24.8
[4]
  Ratio IC50: 48.5
[12]
  IC50: 560 nM
[5]
  IC50: 1530 nM
[13]
  IC50: > 10000 nM
[6]
  IC50: 390 nM
[21]
  IC50: > 10000 nM
[14]
  Ratio IC50: 81.7
[1]
  Activity: Non-Toxic
[15]
  Ratio IC50: >161.8
[7]
  Ratio IC50: 6.3
[8]
  IC50: > 10000 nM
[17]
  IC50: > 10000 nM
[18]
  Ratio IC50: >161.8
[19]
  Ratio IC50: 9.1
[9]
  IC50: 3000 nM
[10]
  Ratio IC50: >161.8
[2]
  IC50: 61.8 to 62 nM
[20]
  IC50: 5050 nM

## COc1ccc(Cc2sc(NCc3ccc4c(c3)CCO4)nc2-c2ccccc2)cc1
[1]
  Activity: Non-Toxic
[2]
  IC50: > 10000 nM

## Clc1ccc(-c2nc(NCc3ccc4c(c3)CCO4)sc2Cc2c(Cl)cccc2Cl)c(Cl)c1
[1]
  Activity: Non-Toxic
[2]
  IC50: 71 nM

## Clc1ccc(Cc2sc(NCc3ccc4c(c3)CCO4)nc2-c2ccccc2)cc1
[1]
  Activity: Non-Toxic
[2]
  IC50: > 10000 nM

## Fc1cc(F)cc(Cc2sc(NCc3ccc4c(c3)CCO4)nc2-c2ccccc2Cl)c1
[3]
  Ratio IC50: 7.8
[4]
  Ratio IC50: 29
[5]
  IC50: 80 nM
[6]
  IC50: 400 nM
[1]
  Activity: Non-Toxic
[7]
  Ratio IC50: 39
[8]
  IC50: 1400 nM
[16]
  IC50: 25 nM
[9]
  IC50: 300 nM
[10]
  Ratio IC50: 136
[2]
  IC50: 10 nM

## COc1ccccc1Cc1sc(NCc2ccc3c(c2)CCO3)nc1-c1ccccc1Cl
[1]
  Activity: Non-Toxic
[16]
  IC50: 14 nM
[2]
  IC50: 10 nM

## COc1ccccc1Cc1sc(NCc2ccc3c(c2)CCO3)nc1-c1ccc(F)cc1F
[11]
  Ratio IC50: 10.1
[3]
  Ratio IC50: 6.5
[4]
  Ratio IC50: 17
[12]
  IC50: 490 nM
[5]
  IC50: 290 nM
[13]
  IC50: 450 nM
[6]
  IC50: 130 nM
[21]
  IC50: 1050 nM
[14]
  Ratio IC50: 19.5
[1]
  Activity: Non-Toxic
[15]
  Ratio IC50: 23.5
[7]
  Ratio IC50: 2.9
[8]
  IC50: > 10000 nM
[17]
  IC50: > 10000 nM
[18]
  Ratio IC50: >223.7
[19]
  Ratio IC50: 11
[9]
  IC50: 760 nM
[10]
  Ratio IC50: >223.7
[2]
  IC50: 44.7 to 45 nM
[20]
  IC50: 870 nM

## c1ccc(Cc2sc(NCc3ccc4c(c3)CCO4)nc2-c2ccccc2)cc1
[1]
  Activity: Non-Toxic
[2]
  IC50: 239 nM

## Fc1ccccc1-c1nc(NCc2ccc3c(c2)CCO3)sc1Cc1c(Cl)cccc1Cl
[1]
  Activity: Non-Toxic
[2]
  IC50: 32 nM

## Clc1ccccc1-c1nc(NCc2ccc3c(c2)CCO3)sc1Cc1c(Cl)cccc1Cl
[1]
  Activity: Non-Toxic
[2]
  IC50: 22 nM

## COc1ccccc1Cc1sc(NCc2ccc3c(c2)CCO3)nc1-c1ccc(Cl)cc1Cl
[1]
  Activity: Non-Toxic
[2]
  IC50: 88 nM

## Fc1cc(F)cc(Cc2sc(NCc3ccc4c(c3)CCO4)nc2-c2ccccc2F)c1
[1]
  Activity: Non-Toxic
[16]
  IC50: 64 nM
[2]
  IC50: 10 nM

## O=C1Nc2ccc(Cl)cc2[C@@](C#CC2CC2)(C(F)(F)F)O1 [EFAVIRENZ]
[13]
  IC50: 58.7 nM
[17]
  IC50: 13800 nM
[2]
  IC50: 1.04 nM
[20]
  IC50: 2490 nM

## Fc1ccc(-c2nc(NCc3ccc4c(c3)CCO4)sc2Cc2c(Cl)cccc2Cl)c(F)c1
[1]
  Activity: Non-Toxic
[2]
  IC50: 21 nM

## COc1ccccc1Cc1sc(NCc2ccc3c(c2)CCO3)nc1-c1ccccc1F
[1]
  Activity: Non-Toxic
[16]
  IC50: 20 nM
[2]
  IC50: 10 nM

## Fc1ccc(Cc2sc(NCc3ccc4c(c3)CCO4)nc2-c2ccccc2)cc1
[1]
  Activity: Non-Toxic
[2]
  IC50: 5670 nM

## Fc1cc(F)cc(Cc2sc(NCc3ccc4c(c3)CCO4)nc2-c2ccc(Cl)cc2Cl)c1
[1]
  Activity: Non-Toxic
[2]
  IC50: 68 nM

## COc1ccccc1Cc1sc(NCc2ccc3c(c2)CCO3)nc1-c1cc(F)cc(F)c1
[1]
  Activity: Non-Toxic
[2]
  IC50: 7320 nM
